ChEMBL document CHEMBL6134795, “Mannich reaction mediated derivatization of chromones and their biological evaluations as putative multipotent ligands for the treatment of Alzheimer's disease” (RSC Med Chem, 2024)
The source made the active and inactive calls. The rule behind the calls is not given here.

Experiments:
[1] = biological target: Amyloid-beta precursor protein (Homo sapiens) (UniProt P05067); experiment: Inhibition of self-induced amyloid beta (1 to 42 residues) (unknown origin) aggregation assessed as reduction in fibrils formation measured after 72 hrs by FE-SEM analysis
Outline: (§1)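 HFIP-pretreated Aβ1-42 incubated with or without inhibitor for 72 h; samples placed on carbon-coated copper grids, dried 1 h at 37 °C, imaged by FE-SEM. Glycine–NaOH buffer served as blank and Aβ alone as control.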

[2] = biological target: Amyloid-beta precursor protein (Homo sapiens) (UniProt P05067); experiment: Inhibition of self-induced amyloid beta (1 to 42 residues) (unknown origin) aggregation at 20 uM incubated at 24 hrs by fluorimetry-based thioflavin T assay
Outline: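 Aβ1-42 pretreated with HFIP (1 mg mL−1) and dried, then incubated with compound (20 μM) at 37 °C for 24 h; an aliquot transferred and incubated further to 48 h. Glycine–NaOH buffer pH 8.0 with 5 μM ThT added; fluorescence read at 440–485 nm. % inhibition calculated against the Aβ-only control taken as 0%.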

Acetylcholinesterase [3] = biological target: T1, Acetylcholinesterase (Homo sapiens, UniProt P22303); experiment: Reversible inhibition of AChE (unknown origin) assessed as residual activity at 0.1 times IC50 incubated for 30 mins by dilution method relative to control
Outline: (§2)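 Samples then diluted 100-fold with substrate, giving final inhibitor levels of 0.1× and 1× IC50. Recovered activity measured relative to control; triplicate.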

SH-SY5Y [4] = experiment: Inhibition of ROS production in human SH-SY5Y cells assessed as intracellular ROS level at 5 uM incubated for 24 hrs by DCF-DA staining based fluorescence analysis relative to control; assay type: functional
Outline: (§3)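 Cultured SH-SY5Y cells exposed to compound (1, 5, 25 μM) for 24 h; intracellular ROS detected with DCF-DA, which is converted to fluorescent 2,7-DCF, read at ex 478/em 518 nm. Inhibition is expressed relative to control. Mean ± SD of triplicate or more independent experiments.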

Acetylcholinesterase [5] = biological target: T1, Acetylcholinesterase; experiment: Reversible inhibition of AChE (unknown origin) assessed as residual activity at 100 times IC50 incubated for 30 mins by dilution method relative to control; outline: as §2
SH-SY5Y [6] = experiment: Cytotoxicity against human SH-SY5Y cells assessed as cell viability at 1 uM by MTT assay relative to control; assay type: functional; conditions: read-out: Activity
Outline: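 SH-SY5Y cells (DMEM/F-12 with 10% FBS, 1% horse serum, 1% penicillin) preincubated 24 h with compound at 1, 5 or 25 μM; MTT converted to formazan, solubilised in DMSO, absorbance read at 595 nm; viability expressed as percentage of untreated control.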

SH-SY5Y [7] = experiment: Inhibition of ROS production in human SH-SY5Y cells assessed as intracellular ROS level at 1 uM incubated for 24 hrs by DCF-DA staining based fluorescence analysis relative to control; assay type: functional; outline: as §3
Acetylcholinesterase [8] = biological target: T1, Acetylcholinesterase; experiment: Reversible inhibition of AChE (unknown origin) assessed as residual activity at 1 times IC50 incubated for 30 mins by dilution method relative to control; outline: as §2
SH-SY5Y [9] = experiment: Neuroprotective activity against 6-OHDA-induced cytotoxicity in human SH-SY5Y cells assessed as cell viability at 5 uM incubated for 24 hrs followed by exposure to 6-OHDA by MTT assay relative to control; assay type: functional; conditions: read-out: Activity
Outline: (§4)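 SH-SY5Y cells treated with compound (1, 5, 25 μM) and challenged with 6-OHDA; cultured 24 h at 37 °C under humidified 5% CO2. Viability measured by MTT as formazan absorbance at 594 nm and expressed relative to control.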

[10] = biological target: T2, Amine oxidase [flavin-containing] B (Homo sapiens, UniProt P27338); experiment: Reversible inhibition of MAO-B (unknown origin) assessed as residual activity at 100 times IC50 incubated for 30 mins by dilution method relative to control; conditions: 0.5 h
T2 sequence (P27338 whole entry): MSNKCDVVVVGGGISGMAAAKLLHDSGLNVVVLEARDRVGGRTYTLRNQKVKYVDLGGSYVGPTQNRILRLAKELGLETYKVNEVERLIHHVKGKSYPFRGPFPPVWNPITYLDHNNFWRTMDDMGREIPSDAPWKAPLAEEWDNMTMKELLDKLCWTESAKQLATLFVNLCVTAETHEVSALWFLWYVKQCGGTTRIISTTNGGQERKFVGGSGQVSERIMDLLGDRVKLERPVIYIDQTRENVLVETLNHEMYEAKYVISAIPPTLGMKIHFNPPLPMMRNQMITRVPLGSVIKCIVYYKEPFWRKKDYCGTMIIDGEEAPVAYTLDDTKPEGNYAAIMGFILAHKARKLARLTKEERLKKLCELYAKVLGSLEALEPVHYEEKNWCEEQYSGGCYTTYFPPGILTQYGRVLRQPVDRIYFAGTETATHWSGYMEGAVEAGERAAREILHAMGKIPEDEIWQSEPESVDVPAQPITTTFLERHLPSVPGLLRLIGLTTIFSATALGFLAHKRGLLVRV

[11] = biological target: T2, Amine oxidase [flavin-containing] B; experiment: Reversible inhibition of MAO-B (unknown origin) assessed as residual activity at 1 times IC50 incubated for 30 mins by dilution method relative to control; conditions: 0.5 h
[12] = biological target: Amyloid-beta precursor protein (Homo sapiens) (UniProt P05067); experiment: Inhibition of self-induced amyloid beta (1 to 42 residues) (unknown origin) aggregation assessed as reduction in plaques formation measured after 72 hrs by FE-SEM analysis; outline: as §1
SH-SY5Y [13] = experiment: Neuroprotective activity against 6-OHDA-induced cytotoxicity in human SH-SY5Y cells assessed as cell viability at 25 uM incubated for 24 hrs followed by exposure to 6-OHDA by MTT assay relative to control; assay type: functional; conditions: read-out: Activity; outline: as §4
[14] = biological target: T2, Amine oxidase [flavin-containing] B; experiment: Inhibition of recombinant MAO-B (unknown origin) at 20 uM preincubated for 30 mins followed substrate addition by Amplex Red reagent based fluorescence analysis relative to control
Outline: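 Recombinant MAO enzyme preincubated with compound 30 min at 37 °C; substrate, HRP and Amplex Red working solution then added; H2O2 formation read at 37 °C by fluorescence, ex 545/em 590 nm. Screening at 20 μM as % inhibition versus control; IC50 only for compounds above 50% inhibition at 20 μM; triplicate (n = 3).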

T1 sequence (P22303 whole entry): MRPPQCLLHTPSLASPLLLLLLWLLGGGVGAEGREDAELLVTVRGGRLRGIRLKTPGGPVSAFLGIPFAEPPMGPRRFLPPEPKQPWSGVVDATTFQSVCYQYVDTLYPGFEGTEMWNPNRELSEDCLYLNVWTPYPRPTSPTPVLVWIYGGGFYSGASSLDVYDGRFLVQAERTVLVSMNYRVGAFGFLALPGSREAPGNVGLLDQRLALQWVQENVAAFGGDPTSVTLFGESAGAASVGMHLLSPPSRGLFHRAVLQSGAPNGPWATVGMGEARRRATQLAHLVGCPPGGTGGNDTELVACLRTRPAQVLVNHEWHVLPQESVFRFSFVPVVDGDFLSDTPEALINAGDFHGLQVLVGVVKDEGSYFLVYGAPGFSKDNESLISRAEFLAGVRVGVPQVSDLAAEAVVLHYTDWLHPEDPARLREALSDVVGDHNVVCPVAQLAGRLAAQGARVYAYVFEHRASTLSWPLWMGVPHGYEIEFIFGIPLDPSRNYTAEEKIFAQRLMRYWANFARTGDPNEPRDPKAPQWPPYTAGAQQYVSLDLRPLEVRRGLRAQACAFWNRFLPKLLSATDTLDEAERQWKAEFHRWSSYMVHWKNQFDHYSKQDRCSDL
Sequence of Amyloid-beta precursor protein (Homo sapiens) (P05067 whole entry, the tested form may be a part): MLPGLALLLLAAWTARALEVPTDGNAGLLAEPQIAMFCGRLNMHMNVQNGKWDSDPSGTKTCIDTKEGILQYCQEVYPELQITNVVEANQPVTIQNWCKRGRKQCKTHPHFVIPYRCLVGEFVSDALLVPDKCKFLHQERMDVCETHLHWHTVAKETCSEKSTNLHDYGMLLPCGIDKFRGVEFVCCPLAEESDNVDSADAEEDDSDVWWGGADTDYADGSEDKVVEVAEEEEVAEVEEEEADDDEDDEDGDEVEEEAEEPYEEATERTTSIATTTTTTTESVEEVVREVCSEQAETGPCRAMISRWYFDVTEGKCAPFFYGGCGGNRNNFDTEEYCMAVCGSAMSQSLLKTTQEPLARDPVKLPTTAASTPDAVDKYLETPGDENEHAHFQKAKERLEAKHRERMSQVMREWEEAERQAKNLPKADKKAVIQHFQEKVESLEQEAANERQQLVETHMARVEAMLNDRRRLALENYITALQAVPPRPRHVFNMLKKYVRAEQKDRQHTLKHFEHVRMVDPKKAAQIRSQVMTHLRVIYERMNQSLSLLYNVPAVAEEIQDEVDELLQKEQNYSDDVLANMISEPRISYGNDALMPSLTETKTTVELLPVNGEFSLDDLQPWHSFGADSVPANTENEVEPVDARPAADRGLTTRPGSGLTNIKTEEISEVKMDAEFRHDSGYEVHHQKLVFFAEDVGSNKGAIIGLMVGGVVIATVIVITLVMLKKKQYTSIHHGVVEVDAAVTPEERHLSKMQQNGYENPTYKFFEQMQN

**Q.** How did the inhibition [1] turn out when C#CCCCOc1ccc(-c2cc(=O)c3ccccc3o2)cc1CN1CCCCC1 was run?
**A.** The inhibition was “Active”.

**Q.** What about the inhibition [2] of the same compound?
**A.** The inhibition was 22.1%.

**Q.** And the Activity (Acetylcholinesterase [3])?
**A.** The Activity was 60.6%.

**Q.** And the inhibition at 5 µM (SH-SY5Y [4])?
**A.** Its inhibition at 5 µM is 44.9%.

**Q.** And the Activity (Acetylcholinesterase [5])?
**A.** Its Activity is 17.7%.

**Q.** And the viability at 1 µM (SH-SY5Y [6])?
**A.** The viability at 1 µM was 99.6%.

**Q.** What about the inhibition at 1 µM (SH-SY5Y [7]) of the same compound?
**A.** The inhibition at 1 µM was 65.7%.

**Q.** And the Activity (Acetylcholinesterase [8])?
**A.** The Activity was 44.9%.

**Q.** And the viability at 5 µM (SH-SY5Y [9])?
**A.** The viability at 5 µM was 42.9%.

**Q.** What about the Activity [10] of the same compound?
**A.** Its Activity is 15%.

**Q.** And the Activity [11]?
**A.** Its Activity is 50.3%.

**Q.** What about the inhibition [12] of the same compound?
**A.** The inhibition was “Active”.

**Q.** And the viability at 25 µM (SH-SY5Y [13])?
**A.** The viability at 25 µM was 44.1%.

**Q.** And the inhibition at 20 µM [14]?
**A.** Its inhibition at 20 µM is 61.2%.
